In ChEMBL document CHEMBL4480428, “Anti-inflammatory Lathyrane Diterpenoids from Euphorbia lathyris” (J Nat Prod, 2019) one finds IC50, inhibition and Activity data, which are given here for 17 compounds.

Usually IC50 stands for the concentration that inhibits the measured activity by half.

The source made the active and inactive calls. The calls are words filed in the database; no cut-off is given here. Bounds are passed on as bounds.

In data set [1] the test system is RAW264.7. The experiment in a line: Cytotoxicity against mouse RAW264.7 cells assessed as reduction in cell viability after 24 hrs by CCK8 assay. In kind it is cell-based. The settings on record: RAW264.7, 24 h. An outline of the steps:
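RAW264.7 macrophages cultured in DMEM with 10% FBS and penicillin/streptomycin at 37 °C, 5% CO2. Cells exposed to compound for 24 h. Viability measured by CCK8 kit following the manufacturer's instructions.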

For data set [2], the system named is RAW264.7. Put plainly: Anti-inflammatory activity in mouse RAW264.7 cells assessed as inhibition of LPS-induced nitric oxide production preincubated for 3 hrs followed by LPS-stimulation and measured after 24 hrs by Griess assay. Type of data set: functional, cell-based. The procedure, abridged:
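Mouse macrophage RAW264.7 cells (ATCC) grown in DMEM with 10% FBS and penicillin/streptomycin at 37 °C, 5% CO2. Seeded at 5000 cells/well and cultured overnight. Medium replaced with compound-containing medium (0−100 μM) for 3 h, then 1 μg/mL LPS added for 24 h. Supernatant mixed 1:1 with Griess reagent for 10 min at room temperature, absorbance read at 540 nm. Nitrite quantified from a standard curve; IC50 taken from inhibition rates across a concentration gradient.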
On the technique in general: Nitrite, measured by Griess reagent, commonly stands in for NO production.

The target of data set [3] is T1, NF-kappa-B inhibitor alpha (Mus musculus) (UniProt Q9Z1E3).
T1 sequence (whole entry): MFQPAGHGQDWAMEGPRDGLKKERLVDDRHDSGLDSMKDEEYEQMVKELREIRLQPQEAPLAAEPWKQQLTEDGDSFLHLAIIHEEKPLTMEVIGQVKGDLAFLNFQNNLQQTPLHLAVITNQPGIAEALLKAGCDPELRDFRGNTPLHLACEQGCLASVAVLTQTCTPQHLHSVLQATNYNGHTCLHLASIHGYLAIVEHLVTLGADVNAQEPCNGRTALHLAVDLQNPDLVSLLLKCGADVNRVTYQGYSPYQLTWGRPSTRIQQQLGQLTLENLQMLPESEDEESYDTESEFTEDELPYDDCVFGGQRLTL
Put plainly: Inhibition of IkappaBalpha phosphorylation in LPS-stimulated mouse RAW264.7 cells assessed as reduction in iNOS expression preincubated for 3 hrs followed by LPS-stimulation and measured by Western blot analysis. In kind it is cell-based. An outline of the steps:
(§1)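 Cells were pretreated with compound for 3 h before LPS addition. Equal protein by BCA went onto 10% SDS-PAGE and nitrocellulose, probed for iNOS, NF-κB, IκBα and p-IκBα with chemiluminescence detection.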

Data set [4] has as its system RAW264.7. Put plainly: Cytotoxicity against mouse RAW264.7 cells assessed as reduction in cell viability at 100 uM after 24 hrs by CCK8 assay. In kind it is cell-based. The note with it: raw264.7, 24 h. The procedure, abridged:
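Cells were exposed to compound across 0–100 range for 24 h. Viability was then measured by CCK8 assay on the well supernatant, following kit instructions. Comparison was made with cells given 0 μM compound.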
(In general: Tetrazolium dyes change colour on reduction, which living cells bring about.)

For data set [5], the target named is T1, NF-kappa-B inhibitor alpha (Mus musculus). Put plainly: Inhibition of IkappaBalpha phosphorylation in LPS-stimulated mouse RAW264.7 cells assessed as reduction in NF-kappaB p65 nuclear translocation at 5 to 10 uM pretreated for 2 hrs followed by LPS-stimulation measured after 12 hrs by DAPI staining based immunofluorescence assay. In kind it is cell-based. An outline of the steps: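 Cells at 70% confluence were pretreated with DMSO, given 5 or 10 μM compound for 2 h, then activated with 1 μg/mL LPS for 12 h. Cells were fixed in 4% paraformaldehyde, permeabilized with 0.25% Triton X-100 and blocked with 5% BSA. Staining used P65 antibody (1:1000, 4 °C overnight), AlexaFluor488 secondary (1:500, 1 h) and DAPI for nuclei.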

For data set [6] the target is unchanged. The experiment in a line: Inhibition of IkappaBalpha phosphorylation in LPS-induced mouse RAW264.7 cells assessed as reduction in NFkappaB expression preincubated for 3 hrs followed by LPS-stimulation and measured by Western blot analysis. In kind it is cell-based. The procedure, abridged: as §1
For orientation: In western blotting, separated proteins are transferred to a membrane and probed.

For data set [7], the system named is RAW264.7. Put plainly: Anti-inflammatory activity in mouse RAW264.7 cells assessed as inhibition of LPS-induced IL-6 production preincubated for 3 hrs followed by LPS-stimulation and measured after 24 hrs by ELISA. In kind it is functional, cell-based. The procedure, abridged: (§2)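 Cells were pretreated with compound at 2.5, 5 or 10 μM for 3 h, then stimulated with 1 μg/mL LPS for 24 h. IL-1β and IL-6 were quantified in collected supernatants by commercial ELISA kits. Significance was assessed against unstimulated, untreated control.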

Data set [8] addresses T1, NF-kappa-B inhibitor alpha (Mus musculus). The experiment in a line: Inhibition of LPS-induced IkappaBalpha phosphorylation in mouse RAW264.7 cells at 10 uM preincubated for 3 hrs followed by LPS-stimulation and measured by Western blot analysis. In kind it is cell-based. The procedure, abridged: as §1
The subject of data set [9] is RAW264.7. The experiment in a line: Anti-inflammatory activity in mouse RAW264.7 cells assessed as inhibition of LPS-induced IL1beta production preincubated for 3 hrs followed by LPS-stimulation and measured after 24 hrs by ELISA. Type of data set: functional, cell-based. An outline of the steps:
as §2

For `C=C1[C@@H](OC(=O)c2ccccc2)C[C@H]2[C@@H](/C=C(\C)C(=O)[C@@]3(OC(C)=O)C[C@H](C)[C@H](OC(=O)c4ccccc4)[C@@H]3[C@H]1OC(C)=O)C2(C)C`, the concentration for half-maximal inhibition (IC50) is over 50 µM in data set [1] and over 100 µM in data set [2].
For `CC(=O)O[C@@H]1[C@H]2[C@@H](OC(=O)Cc3ccccc3)[C@@H](C)C[C@]2(OC(C)=O)C(=O)/C(C)=C/[C@@H]2[C@H](CC[C@]13CO3)C2(C)C`, the IC50 in [1] is over 50 µM; in [2], 9.9 µM.
On the same counts, the results for `CC(=O)O[C@]12C[C@H](C)[C@H](O)[C@@H]1[C@H]1O[C@]1(C)CC[C@H]1[C@H](/C=C(\C)C2=O)C1(C)C` are over 50 µM and over 100 µM.
For `CC(=O)O[C@]12C[C@H](C)[C@H](OC(=O)Cc3ccccc3)[C@@H]1/C=C(/CO)CC[C@H]1[C@@H](/C=C(\C)C2=O)C1(C)C` the same measures were over 50 µM and over 100 µM.
As to `C=C1[C@H](OC(C)=O)C[C@H]2[C@@H](/C=C(\C)C(=O)[C@@]3(OC(C)=O)C[C@H](C)[C@H](OC(=O)c4ccccc4)[C@@H]3[C@H]1O)C2(C)C`, the IC50 in data set [1] was over 50 µM; in [2], 4 µM.
On the same counts, the results for `C=C1CC[C@H]2[C@@H](/C=C(\C)C(=O)[C@@]3(OC(C)=O)C[C@H](C)[C@H](OC(=O)c4ccccc4)[C@@H]3[C@H]1OC(C)=O)C2(C)C` are over 50 µM and 8.3 µM.
For the compound `CCCCCC(=O)O[C@H]1[C@@H](C)C[C@]2(OC(C)=O)C(=O)/C(C)=C/[C@@H]3[C@H](CC/C(CO)=C\[C@@H]12)C3(C)C`, the values for the IC50 in [1] and in data set [2] were over 50 µM and 9.3 µM, respectively.
On the same counts, the results for `CC(=O)OC/C1=C/[C@H]2[C@@H](OC(=O)[C@H](O)c3ccccc3)[C@@H](C)C[C@]2(OC(C)=O)C(=O)/C(C)=C/[C@@H]2[C@H](CC1)C2(C)C` are over 50 µM and over 50 µM.
On the same counts, the results for `CC(=O)OC/C1=C/[C@@H]2[C@@H](O)[C@@H](C)C[C@]2(OC(C)=O)C(=O)/C(C)=C/[C@@H]2[C@H](CC1)C2(C)C` are over 50 µM and over 50 µM.
In the case of `CC(=O)O[C@]12C[C@H](C)[C@H](OC(=O)/C=C/c3ccccc3)[C@@H]1/C=C(/CO)CC[C@H]1[C@@H](/C=C(\C)C2=O)C1(C)C`, the IC50 in data set [1] was over 50 µM; in data set [2], 26 µM.
For `C=C1[C@@H](OC(=O)c2cccnc2)C[C@H]2[C@@H](/C=C(\C)C(=O)[C@@]3(OC(C)=O)C[C@H](C)[C@H](OC(=O)c4ccccc4)[C@@H]3[C@H]1OC(C)=O)C2(C)C` the same measures were over 50 µM and 2.6 µM.
On the same counts, the results for `C=C1CC[C@H]2[C@@H](/C=C(\C)C(=O)[C@@]3(OC(C)=O)C[C@H](C)[C@H](OC(=O)c4cccnc4)[C@@H]3[C@H]1OC(C)=O)C2(C)C` are over 50 µM and 100 µM.
As to `C[C@@H]1C[C@H]2[C@@H]3CCC4=CC(=O)C=C[C@]4(C)[C@@]3(F)[C@@H](O)C[C@]2(C)[C@@]1(O)C(=O)CO` [DEXAMETHASONE], in data set [2], the concentration for half-maximal inhibition (IC50) was determined as 7.9 µM.
Regarding `C=C1[C@@H](OC(=O)c2ccccc2)C[C@H]2[C@@H](/C=C(\C)C(=O)[C@@]3(O)C[C@H](C)[C@H](OC(=O)c4ccccc4)[C@@H]3[C@H]1OC(C)=O)C2(C)C`, the IC50 in [1] is over 50 µM; in [2] it was 15.2 µM.
On the same counts, the results for `C=C1[C@H](O)C[C@H]2[C@@H](/C=C(\C)C(=O)[C@@]3(OC(C)=O)C[C@H](C)[C@H](OC(=O)c4ccccc4)[C@@H]3[C@H]1OC(C)=O)C2(C)C` are over 50 µM and 5 µM.
For `CC(=O)OC/C1=C\C[C@H]2[C@@H](/C=C(\C)C(=O)[C@@]3(O)C[C@H](C)[C@H](OC(=O)c4ccccc4)[C@@H]3[C@H]1OC(C)=O)C2(C)C` the same measures were over 50 µM and over 100 µM.
In the case of `C=C1CC[C@H]2[C@@H](/C=C(\C)C(=O)[C@@]3(OC(C)=O)C[C@H](C)[C@H](OC(=O)/C=C/c4ccccc4)[C@@H]3[C@H]1O)C2(C)C`, the inhibition result in [3], in data set [6], in data set [7] and in data set [9] was “Dose-dependent effect” throughout. The Activity entry in [4] is on record as “Toxic”. The inhibition result in [5] and in data set [8] was “Active” in each case. Moreover, the IC50 in data set [1] is over 50 µM; in data set [2], 3 µM.
